Compounds with a hit are over-represented: about 2.8% of the library has one in this group of screens.
m5-HT2A agonist: activates the mouse 5-HT2A serotonin receptor | P35363 | CHO-K1 mHTR2A beta-arrestin complementation, luminescence; percent of 30 µM serotonin response | activation, % at 7.6 µM | hit rate 0.66% among 360,000;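 active means activation above a run cutoff, the mean activation of all tested compounds plus 3 SD, cut at about 14% in these data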;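 further: 0% = plate median of compound wells and 100% = 30 µM serotonin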
MC4R antag cAMP: blocks human MC4R cAMP signaling. MC4R-expressing cells, MTII-stimulated cAMP, LANCE TR-FRET. inhibition, % at 6.5 µM. hit rate 0.48% among 360,000. AID 540295;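 active means inhibition above its plate's cutoff, the mean of tested wells on that plate plus 3 SD, cut at about 29% in these data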;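 further: 0% = Melanotan II alone and 100% = Melanotan II plus saturating MCL0020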
Target sequence (P32245 whole entry, looked up): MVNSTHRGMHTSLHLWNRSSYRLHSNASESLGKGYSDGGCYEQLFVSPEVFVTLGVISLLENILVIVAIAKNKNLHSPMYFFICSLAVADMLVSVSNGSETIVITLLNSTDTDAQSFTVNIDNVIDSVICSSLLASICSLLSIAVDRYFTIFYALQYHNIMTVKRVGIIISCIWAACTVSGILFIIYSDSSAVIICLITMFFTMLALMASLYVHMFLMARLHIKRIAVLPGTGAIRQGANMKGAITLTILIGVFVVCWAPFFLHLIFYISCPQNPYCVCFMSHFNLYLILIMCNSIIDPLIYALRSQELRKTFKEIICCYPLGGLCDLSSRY
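System: U2OS cells stably expressing human melanocortin 4 receptor (MC4R). Reagent: Melanotan II challenge after compound preincubation. Doses: 6.5 µM. Times: 30-min compound, 1-h challenge, 1-h detection, room temperature. Measured by: TR-FRET with Eu-cAMP and labeled anti-cAMP, 671 nm. Replicates: singlicate.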
EBI2 block: antagonists of human EBI2 receptor | P32249 | EBI2 beta-arrestin recruitment, luminescence, 7a,25-OHC stimulated | inhibition, % at 5 µM | hit rate 0.81% among 360,000 | AID 651636; in the data active means inhibition above about 38%;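 further: enzyme fragment complementation signal reports receptor beta-arrestin coupling in cells; 0% = agonist plus DMSO wells and 100% = wells without agonist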
MC4R barr agon: activates human MC4R beta-arrestin recruitment | U2OS MC4R beta-arrestin complementation, luminescence; percent of melanotan II response, DMSO zero | hit rate 0.98% among 360,000 | P32245 | AID 540308 | activation, % at 8.9 µM;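 active means activation above a per-plate cutoff, the mean activation of sample wells on that plate plus 3 SD, cut at about 8% in these data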
OPRM1 ag: OPRM1 agonism in mouse HTR2A counterscreen; AID 624380; activation, % at 9.3 µM; hit rate 5.3% among 2,300; shares compounds with m5-HT2A agonist; U2OS OPRM1 beta-arrestin PathHunter, luminescence; DMSO 0%, DAMGO 9.3 µM 100%;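 active means mean activation above the mean of DMSO-only wells plus 3 SD, cut at about 0.5% in these data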
m5-HT2A ag conf: confirmation of mouse HTR2A serotonin receptor agonists | shares compounds with m5-HT2A agonist | CHO-K1 PathHunter beta-arrestin recruitment, luminescence; DMSO 0%, 30 µM serotonin 100% | activation, % at 7.6 µM | hit rate 19% among 2,300;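 active means mean activation across triplicates above the hit threshold derived in the original primary screen, cut at about 15% in these data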
Starred values were filed as active, the others as inactive; · = no result shown.

SMILES	m5-HT2A agonist	MC4R antag cAMP	EBI2 block	MC4R barr agon	OPRM1 ag	m5-HT2A ag conf
O=C(COC(=O)c1nc(Cl)ccc1Cl)c1ccc[nH]1	2	19	-7	5	·	·
Cc1ccnc(NC(=O)c2oc3ccccc3c2C)c1	-5	-4	11	-3	·	·
CCOc1ccc(-n2c(=S)sc3c(=O)[nH]c(SCC(=O)C(C)(C)C)nc32)cc1	17*	6	4	-2	-1	0
CCOC(=O)[C@H](CCc1ccccc1)N[C@@H](C)C(=O)N1[C@H](C(=O)O)C[C@@H]2CCC[C@@H]21	44*	-1	-11	0	-1	-1
Cc1ccc(S(=O)(=O)N2CCCCC2)cc1NS(=O)(=O)c1ccc(Cl)c(C(=O)O)c1	17*	0	2	-2	0	1
N/C(=N\c1nc2ccccc2o1)NC(=O)c1cccc(Br)c1	0	9	7	-2	·	·
CC1CCN(S(=O)(=O)c2ccc(Cl)cc2Br)CC1	-1	6	13	2	·	·
Cc1cccc(C)c1NC(=O)NN=C1CCCCC1	16*	4	3	-1	-1	-3
COc1ccc(NC(=O)CCNS(=O)(=O)c2ccc3[nH]c(=O)oc3c2)cc1Cl	22*	2	-7	1	0	3
COc1ccc(CCc2nc(C)ccc2O)cc1	0	3	-6	0	·	·
COCCN1C[C@@H](CO)O[C@@H](n2cnc3c(NCc4ccc(F)cc4)ncnc32)C1	-4	1	-7	-1	·	·
CNC(=S)N1N=C(c2ccc(C)cc2)CC1c1cc(OC)ccc1OC (configuration not stated)	-3	9	-2	3	·	·
CC1CCN(c2ncnc3nc[nH]c23)CC1	25*	15	-9	1	0	1
CCS(=O)(=O)N1Cc2ccccc2CC1C(=O)Nc1nc2ccccc2[nH]1 (configuration not stated)	1	4	1	-2	·	·
CCOC(=O)[C@H]1[C@H]2COc3ccc(OC)cc3[C@@H]2N2C(=O)c3cc(OC)c(OC)cc3NC(=O)[C@@]12C	-2	0	-11	-2	·	·
Cc1noc(C)c1S(=O)(=O)N1CCCC(C(=O)N2CCN(C3CCCCC3)CC2)C1 (configuration not stated)	0	0	1	-1	·	·
N/C(=N\OC(=O)c1ccccc1Cl)c1cccc([N+](=O)[O-])c1	15*	-1	4	1	0	-6
O=C(Nc1cnn(Cc2ccc(F)cc2)c1)c1noc2c1CCCC2	-3	9	2	0	·	·
CCCCOC(=O)Cn1c(=O)n(CC(=O)OCCCC)c2ccccc21	-4	3	9	0	·	·
COc1cccc(CN2CCN(C(=O)c3cccc4ccccc34)CC2)c1	-6	10	3	1	·	·
COc1ccccc1NC(=O)c1ccc(-c2ccc(Br)cc2)o1	31*	1	8	0	0	-3
O=C(NCCS(=O)(=O)NC1CCCC1)c1ccc(F)cc1	-2	5	-2	-3	·	·
C[C@H](NC(=O)N1CCn2c1nc1ccccc12)C(=O)NCC1CCCO1 (some centres not stated)	-4	13	-2	-2	·	·
Cc1[nH]c2ccccc2c1NC(=O)CN1CCN(C(=O)c2ccco2)CC1	22*	6	-8	0	-1	81*
Cc1cc(=O)[nH]c(SCC(=O)Nc2nonc2C)n1	3	18	-5	-1	·	·
SMILES	m5-HT2A agonist	MC4R antag cAMP	EBI2 block	MC4R barr agon	OPRM1 ag	m5-HT2A ag conf
Cc1cc(/N=C/C=C2/N(C)c3ccccc3C2(C)C)n(CCC#N)n1	-1	4	2	-1	·	·
COc1cc(C#N)ccc1OC(=O)c1cccc(S(=O)(=O)N2CCN(C)CC2)c1	18*	0	3	-1	-1	-6
O=C(COC(=O)c1cc(S(=O)(=O)N2CCOCC2)ccc1F)Nc1ccc(Cl)cn1	0	-26	-15	1	·	·
CCN(C(=O)COC(=O)/C=C/c1c(C)nn(-c2ccccc2)c1C)c1c(N)n(Cc2ccccc2)c(=O)[nH]c1=O	18*	-1	9	0	-1	-3
COc1ccc(NC(=O)CSc2nc3ccccc3nc2N2CCOCC2)c(OC)c1	16*	0	6	0	-1	-5
Cc1cccc(CN2CCN(c3ccccn3)CC2)c1	32*	13	6	0	-1	92*
N#Cc1ccccc1Sc1ccccc1C(=O)Nc1ccc2ccccc2c1	-9	6	1	-2	·	·
Cc1cccc(CCNS(=O)(=O)c2cc3c(cc2C)NC(=O)CO3)c1	21*	2	0	0	-1	-4
O=C(Cc1cccc(C(F)(F)F)c1)NCc1cccc(Cl)c1	25*	-1	7	-3	0	-6
NNC(=O)c1ccc(CSc2cccc3cccnc23)cc1	3	7	4	-1	·	·
CC(C)(C)OC(=O)N(CCc1ccccc1)Cc1ccccc1OCc1cccc(NC(=O)/C=C/c2ccccc2)c1	1	6	20	1	·	·
OC[C@@H]1CN(CCN2CCOCC2)C[C@H](n2cnc3c(N4CCOCC4)ncnc32)O1	2	6	-6	2	·	·
Cc1cc(C)c(C)c(Cn2c(CO)nc3ccccc32)c1C	15*	6	7	2	0	-1
O=C(c1cc2ccccn2n1)N1CCN(c2ccccn2)CC1	17*	6	6	0	0	-4
Cc1ccccc1NC(=O)Nc1cccs1	10	4	1	1	·	·
CC(C)(C)c1ccc(OCC(=O)N2CCN(c3ncccn3)CC2)cc1	8	-7	9	-1	·	·
Cc1noc(C)c1CSCC(=O)N(C)CC(=O)Nc1ccccc1Cl	14*	-1	-6	-3	-1	-2

Source: PubChem
